Screens from PubChem.
The sample as a whole holds a higher share of hits than the screen did.
CD11b adhes enh – enhancers of human CD11b/CD18 binding to fibrinogen; P05107+P11215; K562 CD11b/CD18 adhesion to fibrinogen, ATPlite luminescence; activation, % at 10 µM; 93,000 tested, 0.07% active;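 active = 10 µM primary screen giving 50% or more activity, confirmed by 40% or more on retest at that dose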
Target sequence (P05107 whole entry, looked up, other chains not shown): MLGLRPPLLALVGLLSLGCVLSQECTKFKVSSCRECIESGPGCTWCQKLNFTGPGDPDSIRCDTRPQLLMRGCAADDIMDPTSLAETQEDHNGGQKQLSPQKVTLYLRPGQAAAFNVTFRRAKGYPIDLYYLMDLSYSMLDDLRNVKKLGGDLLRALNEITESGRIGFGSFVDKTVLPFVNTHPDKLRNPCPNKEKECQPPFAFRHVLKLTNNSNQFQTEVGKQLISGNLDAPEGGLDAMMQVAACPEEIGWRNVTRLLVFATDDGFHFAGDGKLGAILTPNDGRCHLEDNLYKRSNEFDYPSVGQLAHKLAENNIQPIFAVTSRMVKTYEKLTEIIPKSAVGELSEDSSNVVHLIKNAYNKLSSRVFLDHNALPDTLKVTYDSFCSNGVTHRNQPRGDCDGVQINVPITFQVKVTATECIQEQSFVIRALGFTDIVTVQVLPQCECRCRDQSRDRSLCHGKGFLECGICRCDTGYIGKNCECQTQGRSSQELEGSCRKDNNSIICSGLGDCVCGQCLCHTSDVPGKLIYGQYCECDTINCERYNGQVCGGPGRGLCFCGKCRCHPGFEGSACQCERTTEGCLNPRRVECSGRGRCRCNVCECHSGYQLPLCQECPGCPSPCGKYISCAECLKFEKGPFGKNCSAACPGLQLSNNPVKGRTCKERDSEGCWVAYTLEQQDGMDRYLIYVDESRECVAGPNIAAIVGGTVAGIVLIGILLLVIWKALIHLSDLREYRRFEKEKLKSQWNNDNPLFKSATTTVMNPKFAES
CD11b adhes inh – inhibitors of human CD11b/CD18 binding to fibrinogen; P05107+P11215; AID 1497; inhibition, % at 10 µM; 93,000 tested, 0.54% active; K562 CD11b/CD18 adhesion to fibrinogen, ATPlite luminescence; Mn2+ added to activate the integrin;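 active = primary inhibition of 50% or more at 10 µM, then 40% or more on retest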
Ecoli tolC – growth inhibitors of E. coli BW25113 tolC mutant. growth inhibition, % at 10 µM (by protocol). 65,000 tested, 2.2% active. OD615;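 active = growth inhibition at or above a cutoff equal to the mean over every tested compound plus 3 SD, cut at about 60% in these data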;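 also: growth measured after 20 h incubation at 37 °C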
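Test system: tolC-deleted E. coli BW25113 | Medium: LB with kanamycin 50 µg/mL | Compound dosing: Single concentration, 10 µM final per compound | Schedule: 37 °C, 20 h exposure | Measured by: OD at 615 nm | Evaluation: Percent growth inhibition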
E coli WT exp – blocks growth of wild type E. coli BW25113; OD600 absorbance; growth inhibition, % at 100 µM; 98,000 tested, 0.15% active; AID 710;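 active = growth inhibition above about 50% at one test dose, limit read from the data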;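 also: growth measured after 20 h incubation at 37 °C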
* hit, by the source's call; . = no result given.

SMILES	CD11b adhes enh	CD11b adhes inh	Ecoli tolC	E coli WT exp
COC(=O)C(CC(=O)c1ccc(Br)cc1)n1ccnc1 (stereo unspecified)	-1	13	5	59*
Cc1cc(N2CCCCCC2)nc(-c2ccccc2O)n1	4	17	81*	0
O=C(NCc1ccco1)c1c[nH]c2ccc(S(=O)(=O)N3CCOCC3)cc2c1=O	.	.	-7	-3
COc1ccc(OC)c(CCNC(=O)Cn2sc3nc(C)cc(C)c3c2=O)c1	-7	52*	-9	5
COCCN(CCOC)c1ncnc2c1cnn2-c1ccccc1	.	.	-8	.
Cc1noc(C)c1CSc1nc2ccccc2nc1NS(=O)(=O)c1ccc(Cl)cc1	-8	98*	49	-6
Cc1cc2ccccc2n2c(SCC(=O)Nc3ccc(S(=O)(=O)N4CCC(C)CC4)cc3)nnc12	36	19	.	.
Cc1cccc(N2CCN(C(=O)c3c(C)nn(Cc4ccccc4Cl)c3C)CC2)c1C	-4	52*	.	-18
CN(C)c1nc(C(=O)Nc2ccccc2)nc(N(C)C)n1	0	-8	9	-3
CCCCCOc1ccc(Br)cc1CSC(=N)N	-5	105*	.	.
Cc1cccc(-c2cc3nc4c(c(N5CCOCC5)n3n2)CCCC4)c1	3	26	85*	-16
COc1ccc(C2CC(c3ccc(Cl)cc3)Nc3nc(NC(=O)c4ccco4)nn32)cc1 (stereo unspecified)	.	.	48	.
CC(=O)Cn1c(N2CCC(Cc3ccccc3)CC2)nc2c1c(=O)[nH]c(=O)n2C	-1	-6	7	-1
CCCCNC(C(=O)Nc1ccc(Cl)c([N+](=O)[O-])c1)c1ccccc1 (stereo unspecified)	2	10	.	.
N#CC1=C(N)Oc2n[nH]c(-c3cccs3)c2C1c1ccsc1 (stereo unspecified)	-7	8	98*	-2
O=C(Nc1cnn(Cc2ccc(Cl)cc2Cl)c1)c1noc2c1CCCC2	.	.	71*	-6
COc1cccc2[nH]c3c(N4CCN(Cc5ccc6c(c5)OCO6)CC4)ncnc3c12	2	8	41	0
CC(C)(C)OC(=O)N1CCN(c2ccc(CNC(=O)c3ccc(Cl)cc3)cc2)CC1	.	.	.	-1
CN(C)S(=O)(=O)c1ccc(NC(=O)N2CCN(c3ccccc3)CC2)cc1	1	8	.	0
Cc1ccc(NC(=O)CN(C)S(=O)(=O)c2cccc3nsnc23)cc1Cl	7	-50	74*	-9
O=c1[nH]nc(Cc2ccc3ccccc3n2)c2ccccc12	1	7	.	4
CC(C)Cn1nc(NC(=O)C(C)(C)C)c2cc3ccccc3nc21	-2	-13	24	8
CCn1c(=O)cc(OCC(=O)N2CCN(C(=O)c3ccco3)CC2)c2ccccc21	6	-46	-9	-1
Cc1cc(N2CCN(c3ccccc3)CC2)nc(-c2ccccc2)n1	2	13	77*	-25
Cc1cccc(-n2ncc3c(N(CCO)CCO)ncnc32)c1	.	.	-4	-1
SMILES	CD11b adhes enh	CD11b adhes inh	Ecoli tolC	E coli WT exp
Cc1cccc(OCCCCc2c(C)n[nH]c2C)c1C	-8	90*	100*	10
Cc1ccc(NC(=S)Nc2ccc(Cl)c(Cl)c2)c(OC(F)F)c1	-10	99	.	.
Cc1nc(N2CCN(Cc3ccc4c(c3)OCO4)CC2)c2oc3ccccc3c2n1	.	.	95*	.
CC(C)C[C@H](NC(=O)OC(C)(C)C)c1nnc(SCc2cccc(F)c2)o1	20	-5	73*	-4
O=C(NCc1cccs1)c1ccc([N+](=O)[O-])cc1Cl	-4	-7	.	.
Cc1ccc(C)n1-n1cnc2sc(-c3ccccc3)cc2c1=O	.	.	88*	-15
COc1ccc(Cl)cc1N1Cc2ccccc2C1	48	-9	.	-13
COc1ccc2nc(NC(=O)C3CCCN(S(=O)(=O)c4cccs4)C3)sc2c1 (stereo unspecified)	3	2	68*	-6
Cc1cccc(S(=O)(=O)Nc2nc3ccccc3nc2NCc2ccco2)c1	-7	16	75*	-3
CCOc1ccc(S(=O)(=O)Nc2ccccc2SC)cc1	-6	18	.	7
Cc1ccc(SCC(=O)Nc2cccc(-c3nnc(-c4ccco4)o3)c2)cc1	4	27	.	4
CCNC(=O)n1nccc1C(C)Oc1cccc(C(F)(F)F)c1 (stereo unspecified)	.	.	.	8
Cc1cc(C)n(C(C[N+](=O)[O-])c2ccc(Cl)cc2)n1 (stereo unspecified)	-6	16	.	100*
O=c1[nH]n(-c2cccc3cccnc23)c(=O)c2ccccc12	.	.	-21	-5
CSc1c(CC(=O)Nc2ccc(F)cc2)n(Cc2ccccc2)c2ccccc12	-5	3	.	.
Cc1nc(N2CCC(C)CC2)c2oc3ccccc3c2n1	-6	48	.	-2
Cc1cc(N2CCCCC2)nc(SCc2ccc(C#N)cc2)n1	-4	-13	78*	0
O=C(c1ccc(Cl)cc1)N1CCC(O)(CSc2ccc(Cl)cc2)CC1	.	.	.	-7
O=C(NCCCN1CCOCC1)C1CC(=O)N(CCc2ccccc2)C1 (stereo unspecified)	-7	-38	-16	0
COc1ccc2nc3c(cc2c1)c(NC(=O)c1cccs1)nn3CC(C)C	14	12	78*	-15
CCc1cc(=O)oc2cc3occ(-c4ccc(OC)c(F)c4)c3cc12	15	20	.	.
CCOC(=O)c1sc(NC(=O)CSc2n[nH]c(-c3ccccc3)n2)c(C#N)c1C	-15	96	100*	-11
CN(c1ccccc1C(=O)Nc1ccc(S(=O)(=O)N2CCCCC2)cc1)S(C)(=O)=O	-2	-8	100*	9
Nc1nc(CN2CCN(c3cccc(Cl)c3)CC2)nc(N2CCCc3ccccc32)n1	24	-8	100*	-6
CCOC(=O)c1cc2sc(C)cc2n1C(C)C(=O)OCC (stereo unspecified)	3	1	62*	6
SMILES	CD11b adhes enh	CD11b adhes inh	Ecoli tolC	E coli WT exp
COc1ccc2c(c1)[nH]c1c(N3CCN(Cc4ccc5c(c4)OCO5)CC3)ncnc12	-12	83*	48	-3
Cc1cc(-c2ccco2)c(C#N)c2nc3ccccc3n12	43	1	81*	-12
O=C(CSc1nnc(SCc2cccc3ccccc23)s1)N=Nc1c(O)[nH]c2ccccc12	87	-19	.	.
COc1ccccc1-c1cn(S(=O)(=O)c2ccc(F)cc2)nc1N	-4	25	22	-1
COc1ccccc1-c1cc(C(=O)NCc2ccccc2)no1	-3	3	80*	-10
CCCCOc1ccc(Cl)cc1CSc1nnc(CC)n1N	1	-26	8	4
O=C(CC(=O)c1cc(Cl)ccc1O)c1ccccc1	.	.	97*	18
CCOc1ccc2[nH]c3c(N4CCN(c5ccccn5)CC4)ncnc3c2c1	6	-5	66*	-11
